We go through 59 molecules from ChEMBL document CHEMBL1773054, “Ethionamide boosters: synthesis, biological activity, and structure-activity relationships of a series of 1,2,4-oxadiazole EthR inhibitors” (J Med Chem, 2011).

In brackets after ≈: the same amount, converted by molar mass.

The nature of series [1]: Inhibition of EthR in Mycobacterium tuberculosis H37Rv expressing GFP infected in mouse RAW264.7 cells assessed as concentration required to ethionamide-induced 50% inhibition of bacterial growth after 5 days by microscopic analysis. Type of series: cell-based. The following applies: RAW264.7, 120 h. The method in brief:
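Raw264.7 macrophages infected with M. tuberculosis H37Rv-GFP (MOI 1:1, 2 h, 37 °C, shaking); extracellular bacilli killed with amikacin 20 μM for 1 h. Cells added to wells holding ethionamide fixed at 0.1 μg/mL plus ten 2-fold dilutions of compound. Incubated 5 days at 37 °C, 5% CO2. Macrophages stained with SYTO 60, then imaged by automated confocal microscopy. Read-out is % infected cells. EC50 is the mean of two experiments.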

The subject of series [2] is RAW264.7. Nature of the series: Inhibition of EthR in Mycobacterium tuberculosis H37Rv expressing GFP infected in mouse RAW264.7 cells assessed as potentiation of ethionamide-induced inhibition of intracellular bacterial growth after 5 days by microscopic analysis. Type of series: cell-based.
For series [3], the system named is RAW264.7. Nature of the series: Cytotoxicity against mouse RAW264.7 cells at > 30 uM. It is filed as cell-based.
Series [4] is described as follows: Half life in CD1 mouse liver microsomes by LC-MS-MS analysis. Type of series: ADME, Microsome. In short, it runs like this:
(§1)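 Male CD-1 mouse liver microsomes (0.6 mg protein/mL), compound 1 μM with 1% methanol vehicle, 5 mM MgCl2, 1 mM NADP, 5 mM glucose-6-phosphate, 0.4 U/mL G6PDH, 50 mM potassium phosphate pH 7.4, 37 °C, duplicates.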
Background: Microsomes from liver hold many membrane-bound enzymes, among them those of drug oxidation.

The target in series [5] is HTH-type transcriptional regulator EthR (Mycobacterium tuberculosis, UniProt P9WMC1). Nature of the series: Inhibition of Mycobacterium tuberculosis EthR interaction to ethA promoter after 5 mins by surface plasmon resonance assay. For orientation: Surface plasmon resonance follows binding to a sensor surface in real time, without labels.
Sequence of HTH-type transcriptional regulator EthR (P9WMC1 whole entry): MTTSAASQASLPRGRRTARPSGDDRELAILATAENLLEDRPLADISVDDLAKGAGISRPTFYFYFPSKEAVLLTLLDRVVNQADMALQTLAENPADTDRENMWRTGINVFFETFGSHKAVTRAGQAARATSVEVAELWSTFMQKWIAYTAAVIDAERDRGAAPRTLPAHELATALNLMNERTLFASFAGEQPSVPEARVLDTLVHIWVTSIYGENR
For series [6], the system named is Liver. Nature of the series: (§2) Intrinsic clearance in CD1 mouse liver microsomes by LC-MS-MS analysis. It is filed as ADME, Microsome. The following applies: mouse, microsomes. The method in brief: as §1
Series [7] in a line: Solubility of the compound at pH 7.4 after 24 hrs. As to conditions: buffer. Type of series: physicochemical. The method in brief:
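A 10 mM DMSO solution was diluted into PBS pH 7.4 or methanol and shaken gently 24 h at room temperature. It was then centrifuged and passed through a 0.45 μm filter. Filtrate was diluted in methanol and read by LC-MS-MS. Solubility was taken from the PBS/methanol mass-signal area ratio.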

Series [8] can be described thus: as §2. Type of series: ADME, Microsome. As to conditions: CD1, mouse, liver microsomes. The method in brief:
as §1

One may read the EC50 as the midpoint of the concentration-response curve. `O=C(Cc1ccccn1)N1CCC(c2nc(-c3cccs3)no2)CC1`: in series [1], the EC50 was over 5 µM. Besides, the fold change (FC) in series [2] came out at 10.
`CC(CC(=O)N1CCC(c2nc(-c3cccs3)no2)CC1)C(F)(F)F` (stereo unspecified): the concentration giving a half-maximal response (EC50) in series [1] was over 5 µM.
In the case of `Cc1ccccc1CC(=O)N1CCC(c2nc(-c3cccs3)no2)CC1`, the EC50 in series [1] was over 5 µM. Besides, the fold change (FC) in series [2] came to 10.
Consider `CC(C)CCC(=O)N1CCC(c2nc(-c3cccs3)no2)CC1`, for which, in series [1], the EC50 came out at 0.1 µM. In addition, in series [3], the Activity entry is on record as “Toxic”.
Take `CC(C)C[C@H](N)C(=O)N1CCC(c2nc(-c3cccs3)no2)CC1`: the EC50 in series [1] was over 5 µM.
For `Cc1cccc(CC(=O)N2CCC(c3nc(-c4cccs4)no3)CC2)c1`, the concentration for a half-maximal effect (EC50) in series [1] was over 5 µM. The fold change (FC) in series [2] was 10.
For the molecule `O=C(CC(F)(F)F)N1CCC(c2nc(-c3cccs3)no2)CC1`, the concentration for a half-maximal effect (EC50) in series [1] came out at 1.3 µM.
As usually defined, the half-life is the time in which the quantity being followed falls by half. In turn, `CC(C)NCC(O)COc1cccc2ccccc12` (stereo unspecified) [PROPRANOLOL] gave a half-life in series [4] of 13 min.
As to `[N-]=[N+]=NCC(=O)N1CCC(c2nc(-c3cccs3)no2)CC1`, the EC50 in series [1] stood at 1.2 µM.
Same read-out and setting: the same measure for `O=C(CCC(F)(F)F)N1CCC[C@@H](c2nc(-c3cccs3)no2)C1`: over 5 µM; for `O=C(CC(O)C(F)(F)F)N1CCC(c2nc(-c3cccs3)no2)CC1` (stereo unspecified): over 5 µM.
Take `COc1ccc(CC(=O)N2CCC(c3nc(-c4cccs4)no3)CC2)cc1`: in series [1], the EC50 is over 5 µM. The fold change (FC) in series [2] worked out at 10.
As for `O=C(Cc1ccc(Cl)cc1)N1CCC(c2nc(-c3cccs3)no2)CC1`, the concentration for a half-maximal effect (EC50) in series [1] came to 2.2 µM. Also, the fold change (FC) in series [2] worked out at 10.
For `CC(C)CC(O)C(=O)N1CCC(c2nc(-c3cccs3)no2)CC1` (stereo unspecified), the concentration giving a half-maximal response (EC50) in series [1] is over 5 µM.
Still for that read-out and setting: the same measure for `CC(=O)N1CCC(c2nc(-c3cccs3)no2)CC1`: over 5 µM.
What is called IC50 is the concentration at which inhibition is half-maximal. High values mean lower potency, low ones higher potency. Take `O=C(Cc1ccccc1)N1CCC(c2nc(-c3cccs3)no2)CC1`: the EC50 in series [1] turned out to be 2.1 µM. For the same molecule, the fold change (FC) in series [2] worked out at 10. The molecule also displayed an IC50 in series [5] of 5.6 µM.
Consider `O=C(Cc1cccc(F)c1)N1CCC(c2nc(-c3cccs3)no2)CC1`, for which the EC50 in series [1] was over 5 µM. Also, the fold change (FC) in series [2] stood at 10.
In the case of `O=C(CCc1cccs1)N1CCC(c2nc(-c3cccs3)no2)CC1`, the EC50 in series [1] was over 5 µM. The fold change (FC) in series [2] amounted to 10.
The like results for `O=C(Cc1ccccc1F)N1CCC(c2nc(-c3cccs3)no2)CC1` were, in that order, over 5 µM and 10.
As to `O=C(CCC(F)(F)F)N1CCC(c2nc(-c3cccs3)no2)CC1`, the EC50 in series [1] came out at 0.1 µM. Moreover, in series [3], the Activity result is “Non-toxic”. Moreover, the half-life in series [4] turned out to be 5 min. Further, in series [6], the CL is 213 µL/min/mg.
With `CC(CC(F)(F)F)C(=O)N1CCC(c2nc(-c3cccs3)no2)CC1` (stereo unspecified), the EC50 in series [1] was over 5 µM.
With `CC(C)[C@H](N)C(=O)N1CCC(c2nc(-c3cccs3)no2)CC1`, in series [1], the 50% effective concentration (EC50) was over 5 µM.
On the same count and under the same terms, as for `CC(C)CC(=O)N1CCC(c2nc(-c3cccs3)no2)CC1`, the figure is 2.5 µM; as for `CC(C)(C)CC(=O)N1CCC(c2nc(-c3cccs3)no2)CC1`, over 5 µM.
Consider `O=C(CCC(F)(F)F)N1CC[C@H](c2nc(-c3cccs3)no2)C1`, for which the EC50 in series [1] came out at 1.6 µM.
In the case of `O=C(CC1CCCC1)N1CCC(c2nc(-c3cccs3)no2)CC1`, the concentration for a half-maximal effect (EC50) in series [1] was 0.4 µM. The Activity entry in series [3] was “Toxic”.
As to `O=C(Cc1ccccc1C(F)(F)F)N1CCC(c2nc(-c3cccs3)no2)CC1`, the EC50 in series [1] is over 5 µM. Also, in series [2], the fold change (FC) came to 10.
For the molecule `O=C(NCC(F)(F)F)N1CCC(c2nc(-c3cccs3)no2)CC1`, the EC50 in series [1] is over 5 µM.
Turning to `O=C(O)CCC(=O)N1CCC(c2nc(-c3cccs3)no2)CC1`, the EC50 in series [1] is over 5 µM.
Regarding `O=C(Cc1cccnc1)N1CCC(c2nc(-c3cccs3)no2)CC1`, in series [1], the EC50 is over 5 µM. In addition, the fold change (FC) in series [2] was determined as 10.
Turning to `O=C(CC1CCCCC1)N1CCC(c2nc(-c3cccs3)no2)CC1`, the EC50 in series [1] turned out to be 0.3 µM. The Activity result in series [3] is reported as “Toxic”.
On to `O=C(Cc1ncc[nH]1)N1CCC(c2nc(-c3cccs3)no2)CC1`, for which, in series [1], the EC50 was over 5 µM. Further, the fold change (FC) in series [2] stood at 10.
On to `O=C(Cc1ccccc1Cl)N1CCC(c2nc(-c3cccs3)no2)CC1`, for which the EC50 in series [1] was over 5 µM. Besides, the fold change (FC) in series [2] turned out to be 10.
As to `CC1CCC(CC(=O)N2CCC(c3nc(-c4cccs4)no3)CC2)CC1` (stereo unspecified), the EC50 in series [1] was over 5 µM.
The same measure, in the same setting: the same measure for `COCCC(=O)N1CCC(c2nc(-c3cccs3)no2)CC1`: over 5 µM.
Take `O=C(Cc1ccc(F)cc1)N1CCC(c2nc(-c3cccs3)no2)CC1`: the EC50 in series [1] was found to be 0.8 µM. In addition, the fold change (FC) in series [2] is 10.
The like results for `COc1ccccc1CC(=O)N1CCC(c2nc(-c3cccs3)no2)CC1` were, in that order, over 5 µM and 10.
The corresponding values for `O=C(Cc1ccncc1)N1CCC(c2nc(-c3cccs3)no2)CC1` are over 5 µM and 10.
As for `O=S(=O)(CCC(F)(F)F)N1CCC(c2nc(-c3cccs3)no2)CC1`, the EC50 in series [1] was over 5 µM.
For `O=C(CCC(F)(F)F)N1CCC[C@H](c2nc(-c3cccs3)no2)C1`, the EC50 in series [1] was over 5 µM.
In the case of `Cc1ccc(CC(=O)N2CCC(c3nc(-c4cccs4)no3)CC2)cc1`, in series [1], the EC50 is over 5 µM. Further, in series [2], the fold change (FC) is 10.
For the molecule `O=C(CCC(F)(F)F)N1CC(c2nc(-c3cccs3)no2)C1`, the EC50 in series [1] was over 5 µM.
With `O=C(Cc1cccc(Cl)c1)N1CCC(c2nc(-c3cccs3)no2)CC1`, in series [1], the EC50 was over 5 µM. Moreover, the fold change (FC) in series [2] was 10.
With `CC(C)(C)CCC(=O)N1CCC(c2nc(-c3cccs3)no2)CC1`, the EC50 in series [1] is over 5 µM.
The solubility is how much of the substance goes into solution per volume. Regarding `O=C(CCC(F)(F)F)N1CC[C@@H](c2nc(-c3cccs3)no2)C1`, the concentration giving a half-maximal response (EC50) in series [1] worked out at 0.4 µM. The Activity result in series [3] is given as “Non-toxic”. Further, the solubility at 24 h in series [7] was found to be 80 µg/mL (≈ 232 µM). Besides, the half-life in series [4] was determined as 298 min.
With `O=C(CCC(F)(C(F)(F)F)C(F)(F)F)N1CCC(c2nc(-c3cccs3)no2)CC1`, in series [1], the EC50 is over 5 µM.
By microsomal CLint is commonly meant the rate of metabolic loss divided by the concentration. A high value points to faster metabolism. In the case of `N#CCC(=O)N1CCC(c2nc(-c3cccs3)no2)CC1`, the EC50 in series [1] was 1.5 µM. Also, the solubility at 24 h in series [7] amounted to 194 µg/mL (≈ 642 µM). Further, the half-life in series [4] came out at 91 min. This molecule also returned a microsomal CLint in series [8] of 11 µL/min/mg.
As for `CCCC(=O)N1CCC(c2nc(-c3cccs3)no2)CC1`, the EC50 in series [1] came to 2.1 µM.
On the same count and under the same terms, as for `COCC(=O)N1CCC(c2nc(-c3cccs3)no2)CC1`, the figure is over 5 µM.
Turning to `O=C(CC1CC1)N1CCC(c2nc(-c3cccs3)no2)CC1`, the EC50 in series [1] turned out to be 0.2 µM. For the same molecule, half-maximal inhibition in series [5] (IC50) was put at 1.1 µM. Moreover, the Activity entry in series [3] is given as “Non-toxic”. Moreover, the solubility at 24 h in series [7] stood at 64 µg/mL (≈ 202 µM).
Regarding `CCCCC(=O)N1CCC(c2nc(-c3cccs3)no2)CC1`, the EC50 in series [1] came to 1.1 µM.
Consider `O=C(Cc1cccs1)N1CCC(c2nc(-c3cccs3)no2)CC1`, for which the concentration giving a half-maximal response (EC50) in series [1] came out at 0.1 µM. For the same molecule, the half-inhibitory concentration (IC50) in series [5] came out at 0.5 µM. For the same molecule, the solubility at 24 h in series [7] was determined as 22 µg/mL (≈ 61.2 µM). Moreover, in series [4], the half-life turned out to be 3 min. In series [8], the microsomal CLint was found to be 412 µL/min/mg.
As to `CCC(=O)N1CCC(c2nc(-c3cccs3)no2)CC1`, in series [1], the EC50 is over 5 µM.
Still for that read-out and setting: the same measure for `O=C(CCC(F)(F)F)NCCCc1nc(-c2cccs2)no1`: over 5 µM.
As to `O=C(c1ccccc1)N1CCC(c2nc(-c3cccs3)no2)CC1`, the EC50 in series [1] is over 5 µM. In addition, in series [2], the fold change (FC) was 10.
Take `O=C(Cc1cccc(C(F)(F)F)c1)N1CCC(c2nc(-c3cccs3)no2)CC1`: in series [1], the EC50 was over 5 µM. Further, the fold change (FC) in series [2] was found to be 10.
For `O=C(CCC1CCCCC1)N1CCC(c2nc(-c3cccs3)no2)CC1`, in series [1], the EC50 stood at 1.8 µM.
As to `COc1cccc(CC(=O)N2CCC(c3nc(-c4cccs4)no3)CC2)c1`, the EC50 in series [1] was over 5 µM. Moreover, the fold change (FC) in series [2] stood at 10.
The like results for `O=C(Cc1ccc(C(F)(F)F)cc1)N1CCC(c2nc(-c3cccs3)no2)CC1` were, in that order, over 5 µM and 10.
